# Experimental data taken from ChEMBL document CHEMBL3875153, “Design and synthesis of isatin/triazole conjugates that induce apoptosis and inhibit migration of MGC-803 cells” (Eur J Med Chem, 2016).
# Assays:
# [1] = Cytotoxicity against human TE1 cells assessed as growth inhibition after 72 hrs by CCK8 assay; type: functional, cell-based, TE-1; conditions: Homo sapiens, TE-1, 72 h; read-out: IC50
# Outline: (§1)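 Exponentially growing cells were trypsinized and seeded at 2 × 10^4 cells/mL (100 µL/well). After 24 h, medium was replaced with compound at 0.5–256 µM (twofold steps). Plates were incubated 72 h at 37 °C, 5% CO2, then with CCK-8 for 4 h. A450 was read. Three independent runs; IC50 given as mean and SD.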
# [2] = Cytotoxicity against human MCF7 cells assessed as growth inhibition after 72 hrs by CCK8 assay; type: functional, cell-based; conditions: Homo sapiens, MCF7, 72 h; read-out: IC50; outline: as §1
# [3] = Cytotoxicity against human SW780 cells assessed as growth inhibition after 72 hrs by CCK8 assay; type: functional, cell-based; conditions: Homo sapiens, SW780, 72 h; read-out: IC50; outline: as §1
# [4] = Cytotoxicity against human MGC803 cells assessed as growth inhibition after 72 hrs by CCK8 assay; type: functional, cell-based, MGC-803; conditions: Homo sapiens, MGC-803, 72 h; read-out: IC50; outline: as §1
# [5] = Cytotoxicity against human HL-7702 cells assessed as growth inhibition after 72 hrs by CCK8 assay; type: toxicity, cell-based, L02; conditions: human, HL-7702 cells; outline: as §1
# [6] = Cytotoxicity against human GES-1 cells assessed as growth inhibition after 72 hrs by CCK8 assay; type: toxicity, cell-based, GES1; conditions: human, GES-1 cells; outline: as §1
Compound,IC50 [1] [µM],IC50 [2] [µM],IC50 [3] [µM],IC50 [4] [µM],IC50 at 72 h [5] [µM],IC50 at 72 h [6] [µM]
O=C1C(=O)N(Cc2cn(CC(=O)N3CCCCC3)nn2)c2c(Cl)ccc(Cl)c21,40.6,34.6,29.7,18.7,39.3,50.7
O=C1C(=O)N(Cc2cn(CC(=O)N3CCCC3)nn2)c2c(Cl)ccc(Cl)c21,51.6,62.4,48.2,14.8,> 128,88.7
